Bioassay records as filed in PubChem BioAssay.
The list is not random: actives were taken first. Their share in the collection is about 2.9%.
hiPSC survival – enhancers of single-cell hiPSC survival, primary screen, ATPlite luminescence | actives 0.044% (n = 360,000) | 100% = ROCK inhibitor wells, 0% = DMSO | survival enhancement, % at 20 µM; in the data active = survival enhancement above about 18%;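 note: cells exposed to compounds for 16 hours before the ATP read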
MIN6 prolif – inducers of MIN6 beta-cell proliferation, primary screen, ATP luminescence, uHTS. proliferation, % at 10 µM. actives 0.29% (n = 330,000). MIN6 cells proliferation, ATPlite luminescence, 48 h; cells starved in 0.2% serum; 100% = growth in 10% serum;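 active = compounds whose signal lies at least 3.5 SD above the mean of all wells on their plate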
NR1D1 modulator – modulators of Rev-erb alpha DNA binding, primary screen, biochemical, FITC-DNA, fluorescence polarization, uHTS. Nuclear receptor subfamily 1 group D member 1 (Homo sapiens), P20393. Rev-erbα–FITC-DNA binding, 90 min. activity, % at 10 µM. actives 0.79% (n = 370,000). AID 1259318, 2017;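 active = activity above about 14%, limit read from the data; passing the limit was not always enough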
Target sequence (P20393 whole entry, looked up): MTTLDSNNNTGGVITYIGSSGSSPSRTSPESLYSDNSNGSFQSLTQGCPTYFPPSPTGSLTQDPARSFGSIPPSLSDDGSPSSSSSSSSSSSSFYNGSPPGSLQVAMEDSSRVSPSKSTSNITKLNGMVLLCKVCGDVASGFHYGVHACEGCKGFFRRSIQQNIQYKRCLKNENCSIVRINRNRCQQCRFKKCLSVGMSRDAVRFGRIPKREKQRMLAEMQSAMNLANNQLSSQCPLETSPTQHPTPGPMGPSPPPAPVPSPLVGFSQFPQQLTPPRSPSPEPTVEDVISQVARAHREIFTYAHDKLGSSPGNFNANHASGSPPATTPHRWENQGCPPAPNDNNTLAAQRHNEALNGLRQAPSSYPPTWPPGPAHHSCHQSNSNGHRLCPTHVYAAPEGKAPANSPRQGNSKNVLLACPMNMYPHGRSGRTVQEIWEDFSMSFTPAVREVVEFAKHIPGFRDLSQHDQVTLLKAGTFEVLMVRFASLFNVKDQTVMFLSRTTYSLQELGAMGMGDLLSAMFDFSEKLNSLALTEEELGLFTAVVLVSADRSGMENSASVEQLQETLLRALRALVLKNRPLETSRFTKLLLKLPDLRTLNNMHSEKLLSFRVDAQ
TAG inh – inhibitors of triacylglycerol accumulation, primary screen, cell-based, uHTS, fluorescence, H9c2. H9c2 cells, Nile Red lipid (TAG) fluorescence; cells loaded with 200 µM oleic acid. inhibition, % at 12.5 µM. actives 0.66% (n = 230,000);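 active = pattern-corrected inhibition of lipid staining of at least 50% with the nuclear-stain viability signal not falling by more than 50%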
PG9 binder – binders of HIV-1 gp120 antibody PG9, primary screen, biochemical, TR-FRET. HIV-1 gp120 / PG9 antibody interaction. TR-FRET gp120-PG9 antibody binding. inhibition, % at 6.7 µM. actives 0.43% (n = 360,000). AID 624416, 2012; in the data active = inhibition above about 8.5%
T cruzi repl – inhibitors of intracellular T. cruzi growth, primary screen, luminescence, NIH3T3 host cells | actives 1.4% (n = 300,000) | AID 1885, 2009 | T. cruzi beta-gal in NIH3T3, 90 h | inhibition, % (concentration not given with the values);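 active = mean inhibition across valid replicates above about 55%, limit read from the data; inconclusive = mean below that limit but half or more replicates reach it; inactive = mean below it, under half of replicates reach it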;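 note: signal also drops with host cell toxicity which is not excluded here; higher percent means less beta-gal luminescence so fewer parasites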
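Read-out: Parasite load inhibition, % | Test system: Mouse NIH/3T3 fibroblasts infected with β-gal-expressing T. cruzi Tulahuen C4 | Amount: 5,000 cells/well | Medium: DMEM, 2% fetal bovine serum | Signal: GalScreen β-gal luminescence, detergent lysis, 60 min | Timing: 3 h attach, ≥90 h co-culture | Also added: Tulahuen C4 trypomastigotes, 5000/well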
Large screens that a line does not name were inactive.

Cn1c2ccccc2c(=O)c2c(=O)n(Cc3ccco3)c(-c3ccc(Cl)cc3Cl)nc21	T cruzi repl 64 (no result: hiPSC survival, NR1D1 modulator, TAG inh, PG9 binder)
O=[N+]([O-])c1ccc(N2CCN(C(=S)NCc3ccc(Cl)cc3)CC2)cc1	T cruzi repl 57
Nc1nonc1-n1nnc(C(=O)N/N=C/c2ccc(Cl)cc2Cl)c1CN1CCCCC1	none (no result: TAG inh)
CCN1CCN(Cc2ccc(NC(=O)c3cc(NC(=O)c4ccc5n[nH]nc5c4)cc(OC)c3)cc2C(F)(F)F)CC1	none
COc1cc(OC)cc(-c2c(C#Cc3ccsc3)c3cc(-c4ccc(OC)c(OC)c4)ccc3n2C)c1	none (no result: T cruzi repl)
CCOC(=O)c1cnc(Nc2nc3ccccc3o2)nc1CSC(=S)N(CC)CC	T cruzi repl 61 (no result: TAG inh)
Cc1ccc(C(=O)Nc2cccc(C(F)(F)F)c2)cc1NC(=O)c1c[nH]c2cc(C(F)(F)F)ccc2c1=O	none (no result: T cruzi repl)
N#Cc1ccccc1NC(=O)c1ccccc1OCC(=O)Nc1ccc2c(c1)oc1ccccc12	T cruzi repl 61.2 (no result: TAG inh)
Cc1ccc(N(Cc2ccco2)C(=O)c2ccc(N3CCCCC3)c([N+](=O)[O-])c2)cc1	T cruzi repl 56.2
COc1ccc(CNC(=O)COC(=O)CN2C(=O)COc3ccccc32)cc1	none
CCOc1ccc(S(=O)(=O)n2cc(F)c(=O)[nH]c2=O)cc1	none (no result: TAG inh)
CCCCS(=O)(=O)/C=C\C=C/S(=O)(=O)CCCC	TAG inh 88 (no result: NR1D1 modulator, PG9 binder)
CCOC(=O)c1cnc(-n2nc(C)cc2C)nc1Nc1ccc(N(C)C)cc1	T cruzi repl 63
CC1C(=O)C(C)C(c2ccc([N+](=O)[O-])cc2)NC1c1ccc([N+](=O)[O-])cc1 (centres undefined)	T cruzi repl 67
CCCN(CCC)S(=O)(=O)c1ccc(C(=O)Nc2nnc(-c3cc(OC)cc(OC)c3)o2)cc1	T cruzi repl 58.5 (no result: NR1D1 modulator, PG9 binder)
O=C(NC1CCN(Cc2ccccc2)CC1)C1CCN(S(=O)(=O)c2ccc(Cl)cc2)CC1	none (no result: TAG inh)
Cc1sc2c(c1C)C(=O)/C(=C\Nc1ccncc1)S(=O)(=O)N2C	none
COc1ccc(CNCCC(c2ccccc2)c2ccc3c(c2)OCO3)cc1 (centres undefined)	T cruzi repl 59 (no result: TAG inh)
S=C(NCc1ccccc1)N1CCn2cccc2C1c1cccnc1 (centres undefined)	T cruzi repl 59 (no result: MIN6 prolif)
O=C(NCc1ccco1)c1ccc(N2CCCCC2)c([N+](=O)[O-])c1	none (no result: TAG inh)
COc1ccccc1NS(=O)(=O)c1cc(NC(=O)c2cccs2)ccc1N1CCCCC1	T cruzi repl 59
CCCCC(=O)NC(c1ccco1)c1cc(Cl)c2cccnc2c1O (centres undefined)	T cruzi repl 63
CCOC(=O)c1cc(-c2ccc(F)cc2)n(CCC(=O)NC2CCN(Cc3ccccc3)CC2)c1C	T cruzi repl 78 (no result: TAG inh)
O=[N+]([O-])c1cc(S(=O)(=O)NCCCN2CCOCC2)ccc1Cl	none (no result: TAG inh)
CCc1c(C#N)c(SCCC(=O)Nc2ccc(F)cc2)nc2c1C(=O)CC(C)(C)C2	T cruzi repl 56 (no result: TAG inh)
CN1C(=O)c2cc(NC(=O)Nc3ccccc3)ccc2OC[C@H]2O[C@@H](CC(=O)NC3Cc4ccccc4C3)CC[C@@H]21	none (no result: hiPSC survival, MIN6 prolif, TAG inh, PG9 binder, T cruzi repl)
O=C(Nc1cc(C(F)(F)F)ccc1-n1cncn1)c1ccc(-c2ccccc2)cc1	T cruzi repl 73.5
O=C(Nc1ccc2oc(-c3cccnc3)nc2c1)c1ccc([N+](=O)[O-])o1	TAG inh 75 (no result: MIN6 prolif)
NS(=O)(=O)c1ccc(Cl)c(C(=O)Nc2ccccc2[N+](=O)[O-])c1	none
Cc1cccc(NC(=S)NC(NC(=O)OCc2ccccc2)C(Cl)(Cl)Cl)c1 (centres undefined)	T cruzi repl 57 (no result: TAG inh)
COc1ccc(N2CCN(CC(=O)Nc3nnc(-c4ccccc4)s3)CC2)cc1	none
CCCCC(=O)NC(c1ccccc1)c1ccc2cccnc2c1O (centres undefined)	T cruzi repl 57
CCCCCOc1ccc(Cn2ccnc2)cc1[N+](=O)[O-]	T cruzi repl 62 (no result: TAG inh)
CCc1ccc(N=c2c([N+](=O)[O-])nn(-c3ccccc3)n2O)cc1	T cruzi repl 56 (no result: NR1D1 modulator, TAG inh, PG9 binder)
C=CCNC(=S)N/N=C/c1ccc(-c2ccc(OC)cc2)o1	T cruzi repl 91
Cc1cccc(NS(=O)(=O)c2ccc3[nH]c(=O)oc3c2)c1C	none (no result: T cruzi repl)
N#Cc1c(-c2ccccc2)nc(SCC(=O)NC2CCCCC2)[nH]c1=O	none
CCC(C)C1Nc2ccc(C(=O)NCc3ccc4c(c3)OCO4)cc2NC1=O (centres undefined)	none (no result: TAG inh)
CCCCNC(=O)CCc1c(C)nc2c(c(C)nn2-c2ccccc2)c1C	T cruzi repl 54.6 (no result: TAG inh)
COCCC(=O)N1CCCC(CCC(=O)NCc2ccc(F)c(F)c2)C1 (centres undefined)	none
Cc1ccnc(NC(=O)c2ccc([N+](=O)[O-])s2)c1	T cruzi repl 55.5
Clc1ncc2[nH]cnc2n1	none
CCCCSCc1cc(C(=O)O)oc1C(C)(C)C	none
COC(=O)c1ccc(C(=O)OC)c(NC(=O)CSc2cccc[n+]2[O-])c1	hiPSC survival 22 (no result: TAG inh)
Cc1nnsc1C(=O)N/N=C/c1ccc2ccccc2c1O	T cruzi repl 54.7
CC(=O)CC1(O)C(=O)N(Cc2ccccc2)c2ccccc21 (centres undefined)	none
CCOc1ccccc1NC(=O)N1CCCC1C(=O)Nc1ccc(NC(C)=O)cc1 (centres undefined)	none
Clc1ccc(SCCOCCN2CCOCC2)cc1	T cruzi repl 57 (no result: TAG inh)
CC(=O)c1sc(Nc2nc3ccc(F)cc3s2)nc1C	none
N#Cc1ccc(CSc2nnc(-c3cccs3)n2-c2ccccc2)cc1	none
O=[N+]([O-])c1ccc(Cl)cc1Sc1nc2ccccc2o1	none (no result: TAG inh)
CCOc1ccccc1C(=O)N[C@H](C(=O)Nc1nc2c(s1)CCCC2)C(C)C	T cruzi repl 68.5
COc1ccc(N2C(=NC(=O)c3ccccc3)SC3CS(=O)(=O)CC32)cc1 (centres undefined)	none (no result: TAG inh)
CC(C)CNS(=O)(=O)c1ccc(S(=O)(=O)N2CCC(N3CCCCC3)CC2)cc1	none (no result: TAG inh)
O=C(CCC(=O)OCC(=O)c1ccc(-c2ccccc2)cc1)Nc1cccc(Cl)c1	PG9 binder 9.0
Cc1cc(C(=O)N/N=C/c2cc(Br)cc(Br)c2OC(=O)c2cccc(F)c2)n[nH]1	T cruzi repl 65.5
CCCc1ccc(C(=O)N2CCN(c3ccccc3OCC)CC2)cc1	hiPSC survival 23 (no result: TAG inh)
C/C(=N\Nc1ccc(C)c(Cl)c1)c1cccnc1	none (no result: TAG inh)
